High-throughput results from PubChem BioAssay.
dFosB activator: activators of delta FosB homodimer, primary screen, biochemical, fluorescence polarization, TAMRA-CDK5 oligo, single point; activation, % at 25 µM; purified delta FosB; percent of positive-control signal above neutral wells; AID 493131, 2011; Protein FosB (Mus musculus), P13346; hit rate 0.99% among 340,000;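 active = mean activation above about 17%, with every replicate also reaching it, limit read from the data, passing the limit was not always enough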
RAD52 inh: RAD52 DNA annealing inhibitors, primary screen, biochemical, FRET, single point, set 2. DNA repair protein RAD52 homolog (Homo sapiens), P43351. recombinant RAD52 DNA annealing, FRET fluorescence. inhibition, % at 18.7 µM. hit rate 0.46% among 360,000;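 active = every replicate showing at least 50% inhibition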
S100A4 MyoIIA: inhibitors of S100A4-myosin IIA peptide binding, primary screen, biochemical, fluorescence polarization, TAMRA-MyoIIA peptide; Protein S100-A4 (Homo sapiens), P26447; inhibition, % at 10.7 µM; hit rate 0.14% among 360,000;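 active = mean inhibition of at least 70% across replicates, with every replicate also reaching that level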
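Test system – S100A4 monomer (human) · Compound – single-point compound testing · Schedule – 5 min incubation before reading · Probe or stimulus – TAMRA-labelled myosin IIA heavy-chain peptide probe, 5 nM · Benchmarks – neutral control DMSO, positive control TFP · Medium – Calcium-containing HEPES buffer, pH 7.2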
RAD54 branch: inhibitors of human RAD54 branch migration, primary screen, biochemical, fluorescence, single point; DNA repair and recombination protein RAD54-like (Homo sapiens), Q92698; RAD54 Holliday junction branch migration, FAM/BHQ fluorescence; inhibition, % at 10.4 µM; hit rate 0.14% among 360,000; AID 602329, 2012;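 active = mean normalized replicate activity at least 40 and at least half of replicates scoring 40 or more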;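 also: 0% = median of neutral control wells and 100% = median of positive control wells; inhibitors cause a drop in the FAM fluorescence signal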
AF4-AF9 inh: inhibitors of AF4 peptide binding to AF9, primary screen, biochemical, AlphaScreen, biotin-AF4 peptide, FLAG-AF9, single point; Protein AF-9 (Homo sapiens), P42568; inhibition, % at 10 µM; hit rate 0.47% among 350,000; AID 651704, 2012;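 active = every replicate reaching a set inhibition limit, whatever the replicate mean, cut at about 25% in these data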;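 also: 0% = plate neutral control median and 100% = total signal loss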
Target sequence (P42568 whole entry, looked up): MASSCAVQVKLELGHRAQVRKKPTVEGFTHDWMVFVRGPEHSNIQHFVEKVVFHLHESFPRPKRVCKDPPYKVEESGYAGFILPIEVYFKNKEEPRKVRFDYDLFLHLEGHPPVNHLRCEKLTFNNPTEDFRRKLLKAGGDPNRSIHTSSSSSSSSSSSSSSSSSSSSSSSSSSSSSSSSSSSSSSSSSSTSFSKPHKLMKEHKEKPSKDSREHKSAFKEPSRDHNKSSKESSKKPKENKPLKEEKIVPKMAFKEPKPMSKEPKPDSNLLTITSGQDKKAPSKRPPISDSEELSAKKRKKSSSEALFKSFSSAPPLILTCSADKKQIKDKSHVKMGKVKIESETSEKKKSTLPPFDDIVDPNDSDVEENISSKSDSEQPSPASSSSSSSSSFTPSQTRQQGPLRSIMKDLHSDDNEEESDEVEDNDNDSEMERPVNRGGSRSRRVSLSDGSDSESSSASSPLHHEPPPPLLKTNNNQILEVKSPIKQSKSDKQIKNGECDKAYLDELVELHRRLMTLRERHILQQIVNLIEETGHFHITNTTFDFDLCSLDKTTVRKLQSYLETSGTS
Numbers without * were called inactive; ? = inconclusive; . = not tested or not shown; ! = a repeat was not active. In the library only some 1.5% were active in any assay of this set; here they are far more common.

SMILES	dFosB activator	RAD52 inh	S100A4 MyoIIA	RAD54 branch	AF4-AF9 inh
CCCN1[C@@H]2c3cccc(=O)n3C[C@H]1[C@H](CO)[C@H]2C(=O)N[C@@H](C)c1ccccc1	.	-11.7	19.9	.	-2.7
CO[C@H]1CN(C)C(=O)c2ccc(NC(=O)NC(C)C)cc2OC[C@H](C)N(Cc2ccccc2)C[C@@H]1C	.	14.0	-10.0	1.7	-1.3
COc1ccc(C(CCN2CCCC(C)C2)c2c(OC)cc(OC)c3c(C)cc(=O)oc23)cc1 (stereo unspecified)	-9.6	.	.	13.0	.
O=C(C[C@H]1CC[C@H]2[C@@H](COC[C@@H](O)CN2S(=O)(=O)c2ccccc2)O1)NCC1CCCCC1	.	33.9	6.3	8.6	6.1
CCOC(=O)N1CCN(C2=C(NS(=O)(=O)c3ccccc3)C(=O)c3ccccc3C2=O)CC1	-11.1	-4.1	-0.9	-3.7	26.4*
COc1cc(OC)c2c(-c3ccccc3)cc(=O)oc2c1C(CCN1CCN(c2ccccc2)CC1)c1ccc(N(C)C)cc1 (stereo unspecified)	2.3	-18.4	-2.6	0.3	18.4
C[C@H](CO)N1C[C@H](C)[C@H](CN(C)Cc2ccc(Oc3ccccc3)cc2)Oc2ccc(N(C)C)cc2C1=O	.	11.4	-0.7	-6.2	51.6*
CN(C)C(=O)C[C@@H]1CC[C@@H]2[C@H](COC[C@H](O)CN2C(=O)c2ccncc2)O1	.	69.8*	-9.4	2.4	7.9
COc1ccccc1-c1cnc2c(c1)C(=O)N([C@H](C)CO)C[C@@H](C)[C@H](CN(C)Cc1ccc(C(=O)O)cc1)O2	.	22.8	7.8	8.2	-12.1
COc1cc2c(cc1OC)C(c1ccc(-c3ccc(Cl)c(Cl)c3)o1)=NCC2	52.1*	.	.	8.5	.
COc1ccc(S(=O)(=O)N[C@H]2CC[C@@H](CC(=O)NCc3ccccc3F)O[C@H]2CO)cc1	.	-8.0	15.2	-1.1	0.0
CCCN1CCCCC(NC(=O)c2c(F)cccc2F)C1=O (stereo unspecified)	.	-44.4	107.4*	.	.
CN(C)c1ccc2c(c1)[C@H]1C[C@H](CC(=O)NCCN3CCCCC3)O[C@H](CO)[C@H]1O2	.	55.8*	-2.6	37.5	17.8
O=C(C[C@@H]1CC[C@H]2[C@@H](COC[C@@H](O)CN2S(=O)(=O)c2ccccc2)O1)NCc1ccc(-c2ccccc2)cc1	.	59.3*	1.5	-0.9	9.9
COc1cc(-c2cc(C(=O)Nc3ccccc3N3CCOCC3)c3ccccc3n2)cc(OC)c1OC	-6.1	-11.8	0.4	.	9.6
CC=Cc1ccc2n(c1=O)C[C@H]1[C@H](CO)[C@@H](C(=O)NCc3ccc4c(c3)OCO4)[C@@H]2N1C(=O)C1CC1 (mixture of isomers)	.	58.1*	3.4	8.5	2.4
CN(C)c1ccc(C(c2ccc(N(C)C)cc2)c2ccc([N+](=O)[O-])cc2)cc1	3.9	5.6	-2.9	-0.6	27.3*
O=C(c1cccc(F)c1)N1C[C@@H]2[C@H](c3ccccc31)[C@@H](CO)N2C(=O)C1CCOCC1	.	0.2	32.8	-25.6	2.0
C[C@@H]1CCCCO[C@H](CN(C)Cc2ccccc2)[C@H](C)CN([C@@H](C)CO)C(=O)c2cc(NC(=O)Nc3ccc(F)cc3)ccc2O1	.	53.2*	3.6	5.5	9.2
O=C(Nc1ccc2c(c1)OCO2)N[C@@H]1CC[C@@H](CCNC(=O)C2CCCC2)O[C@H]1CO	.	1.6	89.8*	5.6	-8.8
COc1ccc(C#Cc2ccc3c(c2)[C@H]2[C@H](CCN2C(=O)c2ccccn2)[C@@H](CO)N3)cc1	.	19.0	-6.2	.	26.1*
CCS(=O)(=O)Nc1ccc2c(c1)C(=O)N(C)C[C@@H](OC)[C@H](C)CN(C(C)=O)[C@@H](C)CO2	.	0.6	-2.1	7.6	1.5
Cc1ccc(S(=O)(=O)Nc2ccc3c(c2)CC(=O)N([C@@H](C)CO)C[C@@H](C)[C@H](CN(C)C(=O)NC2CCCCC2)O3)cc1	.	25.5	-5.3	-3.7	-1.1
Cc1nn(-c2cc(N3CCCCCC3)ccc2[N+](=O)[O-])c(=O)c2ccccc12	-0.7	.	.	10.3	.
COc1ccc(Cl)cc1NC(=O)C1Cc2ccccc2CN1S(C)(=O)=O (stereo unspecified)	-11.0	-20.6	-34.8	-0.5	0.4
SMILES	dFosB activator	RAD52 inh	S100A4 MyoIIA	RAD54 branch	AF4-AF9 inh
CCCNC(=O)N1CC2(CN(Cc3cccc(OC)c3)C2)c2c(n(C)c3cc(OC)ccc23)[C@H]1CO	.	3.7	20.0	.	?
COc1ccccc1C=NN=C(NN=Cc1ccccc1OC)NN=Cc1ccccc1OC	44.5*	-3.2	-2.1	-1.9	2.4
COc1cccc(-c2ccc3c(c2)[C@H]2[C@H](CCN2C(=O)Nc2ccccc2OC)[C@H](CO)N3C)c1	.	51.4*	5.1	10.1	-1.3
COc1cccc(S(=O)(=O)Nc2ccc3c(c2)[C@H]2C[C@@H](CC(=O)NC4CCCCC4)O[C@H](CO)[C@H]2O3)c1	.	66.9*	-3.8	-29.5	21.9
CC=Cc1ccc2n(c1=O)C[C@@H]1[C@@H](CO)[C@H](C(=O)NCc3ccc4c(c3)OCO4)[C@H]2N1C(=O)C1CC1 (mixture of isomers)	.	54.7*	5.8	3.2	1.6
C[C@@H]1CN([C@@H](C)CO)C(=O)c2cc(NS(=O)(=O)c3ccc(Cl)cc3)ccc2O[C@H]1CN(C)Cc1ccccc1	.	12.9	10.0	2.0	25.0*
CCOC(=O)/C(C#N)=C/C=C1\C=Cc2ccccc2N1CC	-24.6	-33.1	11.8	.	3.9
C#CCOCCOCCOCCNc1nc(N2CCN(C(=O)Cn3cc(CCCCN)nn3)CC2)nc(N2CCN(C(=O)[C@H]([C@@H](C)CC)n3cc(CCCCN)nn3)CC2)n1	6.3	45.0	0.0	-10.4	25.5*
Cc1c(C)n(CC(O)CNc2ccccc2)c2ccccc12 (stereo unspecified)	-14.3	-11.8	-4.7	.	25.7*
